Active and inactive are the calls of the source. No cut-off for these calls is given here.
What was measured:
[1] = system: Mycobacterium tuberculosis; experiment: Inhibition of Mycobacterium tuberculosis Zinc metalloprotease-1 at 40 uM using angiotensin 2 as substrate preincubated for 3 mins and measured after 20 mins by MALDI-TOF MS analysis relative to control
Summary of the method: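 Human angiotensin II substrate in NH4HCO3 was preincubated 3 min at 37 °C with inhibitor in acetone (acetone alone for control). Recombinant Mtb Zmp1 was added and the reaction ran 20 min at 37 °C. Cleavage was followed by MALDI-TOF MS (reflectron positive mode). Inhibition rate at 40 µM was taken as the inverted ratio of time-course slopes, inhibited versus control. Phosphoramidon reference at 40 µM final.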

[2] = Inhibition of Mycobacterium tuberculosis Zinc metalloprotease-1 using angiotensin 2 as substrate preincubated for 3 mins and measured after 20 mins by MALDI-TOF MS analysis
Summary of the method: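 Zmp1 digestion of human angiotensin II in NH4HCO3 at 37 °C: 3 min preincubation with inhibitor, then 20 min reaction with recombinant Mtb Zmp1, monitored by MALDI-TOF MS. IC50 derived from slope ratios, inhibited versus control, at three inhibitor concentrations within 20–80 µM.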

[3] = Cytotoxicity against mouse RAW264.7 cells assessed as reduction in cell viability after 24 hrs by neutral red dye based assay
Summary of the method: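 Neutral red uptake assay on RAW264.7 murine macrophages in DMEM + 10% heat-inactivated FCS, 40.000 cells/well, seeded the day before. Two-fold serial dilutions from 128 µM final. Exposure 24 h at 37 °C, 5% CO2; then neutral red for 3 h, extraction with 1:1 ethanol/acetic acid. OD read at 530 nm (reference 620 nm).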

[4] = system: Mycobacterium tuberculosis; experiment: Antimycobacterial activity against Mycobacterium tuberculosis H37Ra infected in mouse RAW264.7 cells assessed as inhibition of intracellular bacterial growth at 10 uM after 24 hrs by luciferase reporter gene based assay relative to control; format: functional; conditions: RAW264.7, 24 h, read-out: INH
Summary of the method: (§1)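 Murine RAW264.7 macrophages (DMEM + 10% heat-inactivated FCS, 37 °C, 5% CO2; 40.000 cells/well) infected 2 h at 37 °C with luciferase-reporter Mtb H37Ra (pSMT1) at MOI 10. Extracellular bacteria were killed with 100 µg/ml gentamicin for 1 h. Compounds were given at 10 and 100 µM final; isoniazid reference 0.1 µM. After 24 h, cells were lysed in 1% Triton X-100 and read by luminescence after n-decanal addition. Inhibition % was calculated versus untreated control; mean of triplicates.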

[5] = system: Mycobacterium tuberculosis; experiment: Antimycobacterial activity against Mycobacterium tuberculosis H37Ra infected in mouse RAW264.7 cells assessed as inhibition of intracellular bacterial growth at 10 uM after 24 hrs by luciferase reporter gene based assay; format: functional, organism-based; summary of the method: as §1
[6] = Selectivity index, ratio of CC50 for mouse RAW264.7 cells to MIC90 for antimycobacterial activity against Mycobacterium tuberculosis H37Rv; format: toxicity; conditions: read-out: Selectivity Index
[7] = system: Mycobacterium tuberculosis; experiment: Antimycobacterial activity against Mycobacterium tuberculosis H37Ra infected in mouse RAW264.7 cells assessed as inhibition of intracellular bacterial growth at 100 uM after 24 hrs by luciferase reporter gene based assay; format: functional, organism-based; summary of the method: as §1
[8] = system: Mycobacterium tuberculosis; experiment: Antimycobacterial activity against Mycobacterium tuberculosis H37Ra infected in mouse RAW264.7 cells assessed as inhibition of intracellular bacterial growth at 100 uM after 24 hrs by luciferase reporter gene based assay relative to control; format: functional; conditions: RAW264.7, 24 h; summary of the method: as §1

| Structure (SMILES) | inhibition [1] [%] | IC50 [2] [µM] | CC50 at 24 h [3] [µM] | percent inhibition of intracellular bacterial growth at 10 µM [4] [%] | inhibition [5] | selectivity ratio [6] | inhibition [7] | inhibition in vivo at 100 µM [8] [%] |
| --- | --- | --- | --- | --- | --- | --- | --- | --- |
| O=C(CN1C(=O)S/C(=C\c2ccccc2)C1=O)NOCc1ccccc1 | 59.5 | 20 to 160 | > 128 | 38.3 |  |  |  |  |
| O=C(CN1C(=O)S/C(=C\c2ccc(F)cc2)C1=O)NOCc1ccccc1 | 78.3 | 20 to 160 | > 128 | 20.6 |  |  |  |  |
| C=CCONC(=O)CN1C(=O)S/C(=C\c2ccccc2)C1=O | 59 | 20 to 160 | > 128 |  |  |  |  |  |
| C=CCONC(=O)C(C)N1C(=O)S/C(=C\c2ccccc2)C1=O (centres undefined) | 13 | 20 to 160 | > 128 |  |  |  |  |  |
| O=C(CN1C(=O)CSC1=O)NOCc1ccccc1 | 31.9 | 20 to 160 | > 128 |  |  |  |  |  |
| C=CCONC(=O)CN1C(=O)S/C(=C\c2ccc(C(F)(F)F)cc2)C1=O | 87.2 | 20 to 160 | > 128 |  | inactive |  |  |  |
| C=CCONC(=O)CN1C(=O)CSC1=O | 92.2 | 20 to 160 | > 128 | 30.2 |  |  |  |  |
| CC(C(=O)NOCc1ccccc1)N1C(=O)S/C(=C\c2ccc(C(F)(F)F)cc2)C1=O (centres undefined) | 16.3 | 20 to 160 | > 128 | 19.4 |  |  |  |  |
| CCCC/C=C1\SC(=O)N(C(C)C(=O)NOCc2ccccc2)C1=O (centres undefined) | 37.1 | 20 to 160 | 43.9 |  | inactive | > 0.7 |  |  |
| C=CCONC(=O)CN1C(=O)S/C(=C\CCCC)C1=O | 89.9 | 18 | > 128 |  |  | > 2.1 | Active |  |
| CC(C(=O)NOCc1ccccc1)N1C(=O)CSC1=O (centres undefined) | 78.1 | 20 to 160 | > 128 |  |  |  |  |  |
| C=CCONC(=O)C(C)N1C(=O)S/C(=C\CCCC)C1=O (centres undefined) | 34.7 | 20 to 160 | > 128 |  |  |  |  |  |
| C=CCONC(=O)C(C)N1C(=O)S/C(=C\c2ccc(C(F)(F)F)cc2)C1=O (centres undefined) | 44.5 | 20 to 160 | > 128 |  | inactive |  |  |  |
| CCCC/C=C1\SC(=O)N(CC(=O)NOCc2ccccc2)C1=O | 99.8 | 20 to 160 | > 128 |  | inactive |  |  |  |
| C=CCONC(=O)CN1C(=O)S/C(=C\c2ccc(F)cc2)C1=O | 69.8 | 20 to 160 | > 128 |  |  |  |  |  |
| O=C(CN1C(=O)S/C(=C\c2ccc(C(F)(F)F)cc2)C1=O)NOCc1ccccc1 | 64.9 | 38 | > 128 | 48.8 |  |  |  | 70.4 |
| C=CCONC(=O)C(C)N1C(=O)CSC1=O (centres undefined) | 57.9 | 20 to 160 | > 128 | 21.6 |  |  |  |  |
| CC(C(=O)NOCc1ccccc1)N1C(=O)S/C(=C\c2ccc(F)cc2)C1=O (centres undefined) | 95.8 | 20 to 160 | > 128 | 25.1 |  |  |  |  |
| C=CCONC(=O)C(C)N1C(=O)S/C(=C\c2ccc(F)cc2)C1=O (centres undefined) | 95.5 | 20 to 160 | > 128 |  |  |  |  |  |
| CC(C)C[C@H](NP(=O)(O)O[C@@H]1O[C@@H](C)[C@H](O)[C@@H](O)[C@H]1O)C(=O)N[C@@H](Cc1c[nH]c2ccccc12)C(=O)O [PHOSPHORAMIDON] | 78 | 20 to 160 |  |  |  |  |  |  |
| CC/C(=C(\c1ccccc1)c1ccc(OCCN(C)C)cc1)c1ccccc1 [TAMOXIFEN] |  |  | 11.1 |  |  |  |  |  |
| CC(C(=O)NOCc1ccccc1)N1C(=O)S/C(=C\c2ccccc2)C1=O (centres undefined) | 93.3 | 20 to 160 | > 128 | 46.9 |  |  |  |  |

Reference: ChEMBL document CHEMBL4373742, “Novel thiazolidinedione-hydroxamates as inhibitors of Mycobacterium tuberculosis virulence factor Zmp1” (Eur J Med Chem, 2020)
